Laboratory results as given in ChEMBL document CHEMBL1932938, “From COX-2 inhibitor nimesulide to potent anti-cancer agent: synthesis, in vitro, in vivo and pharmacokinetic evaluation” (Eur J Med Chem, 2012).

Key:
[1] = test system: IGROV-1; experiment: Growth inhibition of human IGROV1 cells after 48 hrs by SRB assay; format: functional
[2] = test system: HT-29; experiment: Cytotoxicity against human HT-29 cells after 48 hrs by MTT assay; format: functional, cell-based; conditions: HT-29, 48 h
Procedure, shortened: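 HT29 cells (ATCC) kept in RPMI1640 with 10% heat-inactivated FBS, L-glutamine and pyruvate at 37 °C, 5% CO2. Cells plated 24 h, then exposed 48 h to graded compound concentrations in DMSO (0.1% final) beside vehicle controls. Incubated 2 h with 0.5 mg/ml MTT, formazan dissolved in DMSO, A570 read. Six replicates; IC50 from viability.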

[3] = test system: SK-BR-3; experiment: Cell cycle arrest in human SK-BR-3 cells assessed as accumulation at Sub-G1 phase at 0.50 uM after 24 hrs using propidium iodide staining by FACS analysis; format: functional
[4] = test system: M14; experiment: Growth inhibition of human M14 cells after 48 hrs by SRB assay; format: functional
[5] = Apparent oral clearance in Sprague-Dawley rat at 20 mg/kg, ip; format: ADME, organism-based; design: dose 20 mg/kg; conditions: in vivo
Procedure, shortened: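 Male Sprague–Dawley rats (300–350 g), n=3, fasted overnight with water available, given a single 20 mg/kg i.p. dose in PBS with 0.1% Tween80 and 20% DMSO. Blood drawn into heparinized tubes at 0, 0.25, 0.5, 1, 2, 4, 8 and 24 h. Plasma measured by LC-MS/MS against an internal standard. Parameters from non-compartmental analysis.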

[6] = test system: NCI/ADR-RES; experiment: Growth inhibition of human NCI/ADR-RES cells after 48 hrs by SRB assay; format: functional
[7] = test system: SK-MEL-28; experiment: Growth inhibition of human SK-MEL-28 cells after 48 hrs by SRB assay; format: functional
[8] = test system: SK-BR-3; experiment: Cell cycle arrest in human SK-BR-3 cells assessed as accumulation at Sub-G1 phase at 0.50 uM after 18 hrs using propidium iodide staining by FACS analysis; format: functional
[9] = test system: SK-BR-3; experiment: Cell cycle arrest in human SK-BR-3 cells assessed as accumulation at G1 phase at 0.25 uM after 24 hrs using propidium iodide staining by FACS analysis; format: functional
Procedure, shortened: (§1)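 SKBR-3 cells in RPMI1640 with 10% heat-inactivated FBS at 37 °C and 5% CO₂ were treated for the stated times. Cells were fixed overnight in 70% EtOH at −20 °C, then stained with propidium iodide buffer (38 mM sodium citrate pH 7.5, 69 µM PI, 120 µg/mL RNase A) for 15 min at room temperature in the dark. Up to 1×10⁴ gated cells were analyzed by flow cytometry, giving percent distribution per phase.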

[10] = test system: SK-BR-3; experiment: Cell cycle arrest in human SK-BR-3 cells assessed as accumulation at Sub-G1 phase at 0.50 uM after 6 hrs using propidium iodide staining by FACS analysis; format: functional
[11] = test system: K562; experiment: Growth inhibition of human K562 cells after 48 hrs by SRB assay; format: functional
[12] = test system: SK-BR-3; experiment: Cell cycle arrest in human SK-BR-3 cells assessed as accumulation at Sub-G1 phase at 0.10 uM after 12 hrs using propidium iodide staining by FACS analysis; format: functional
[13] = test system: SK-BR-3; experiment: Cell cycle arrest in human SK-BR-3 cells assessed as accumulation at Sub-G1 phase at 5 uM after 3 hrs using propidium iodide staining by FACS analysis; format: functional
[14] = test system: Mus musculus; experiment: Toxicity in BALB/c athymic nu/nu mouse xenografted with human HT-29 cells assessed as effect on body weight at 5 mg/kg/day, ip administered 5 times per week for 3 weeks; format: organism-based; design: route intraperitoneal; conditions: in vivo, 504 h
Procedure, shortened: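 BALB/c nu/nu mice, three per group, each inoculated s.c. with HT29 cells in Matrigel at two sites. Dosing began once tumors reached about 200 mm³: 5 mg/kg/d i.p., five times weekly for three weeks, in sesame oil with 1% DMSO. Controls received vehicle only. Body weight was recorded weekly.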

[15] = test system: NCI-H226; experiment: Growth inhibition of human NCI-H226 cells after 48 hrs by SRB assay; format: functional
[16] = test system: SNB-75; experiment: Growth inhibition of human SNB75 cells after 48 hrs by SRB assay; format: functional
[17] = test system: SK-BR-3; experiment: Cell cycle arrest in human SK-BR-3 cells assessed as accumulation at G1 phase at 0.10 uM after 24 hrs using propidium iodide staining by FACS analysis; format: functional; procedure, shortened: as §1
[18] = test system: SK-BR-3; experiment: Cell cycle arrest in human SK-BR-3 cells assessed as accumulation at S phase at 0.10 uM after 24 hrs using propidium iodide staining by FACS analysis; format: functional; procedure, shortened: as §1
[19] = test system: SK-BR-3; experiment: Cell cycle arrest in human SK-BR-3 cells assessed as accumulation at Sub-G1 phase at 0.25 uM after 6 hrs using propidium iodide staining by FACS analysis; format: functional
[20] = test system: SK-BR-3; experiment: Cell cycle arrest in human SK-BR-3 cells assessed as accumulation at G1 phase at 0.25 uM after 12 hrs using propidium iodide staining by FACS analysis; format: functional; procedure, shortened: as §1
[21] = test system: SK-BR-3; experiment: Cell cycle arrest in human SK-BR-3 cells assessed as accumulation at G2/M phase at 0.25 uM after 6 hrs using propidium iodide staining by FACS analysis; format: functional; procedure, shortened: as §1
[22] = test system: SK-BR-3; experiment: Cell cycle arrest in human SK-BR-3 cells assessed as accumulation at G2/M phase at 5 uM after 6 hrs using propidium iodide staining by FACS analysis; format: functional; procedure, shortened: as §1
[23] = test system: A498; experiment: Growth inhibition of human A498 cells after 48 hrs by SRB assay; format: functional
[24] = test system: SK-BR-3; experiment: Cell cycle arrest in human SK-BR-3 cells assessed as accumulation at S phase at 0.50 uM after 24 hrs using propidium iodide staining by FACS analysis; format: functional
[25] = test system: SK-BR-3; experiment: Cell cycle arrest in human SK-BR-3 cells assessed as accumulation at G1 phase at 5 uM after 24 hrs using propidium iodide staining by FACS analysis; format: functional; procedure, shortened: as §1
[26] = test system: NCI-H522; experiment: Growth inhibition of human NCI-H522 cells after 48 hrs by SRB assay; format: functional
[27] = test system: RPMI-8226; experiment: Growth inhibition of human RPMI8226 cells after 48 hrs by SRB assay; format: functional
[28] = test system: SK-BR-3; experiment: Cell cycle arrest in human SK-BR-3 cells assessed as accumulation at S phase at 0.50 uM after 6 hrs using propidium iodide staining by FACS analysis; format: functional
[29] = test system: SK-BR-3; experiment: Cell cycle arrest in human SK-BR-3 cells assessed as accumulation at G2/M phase at 0.10 uM after 3 hrs using propidium iodide staining by FACS analysis; format: functional; procedure, shortened: as §1

Cc1ccc(C)c(COc2cc(NC(=O)c3ccc4c(c3)OCO4)ccc2N(C)S(C)(=O)=O)c1
growth inhibition (GI) [1]: Dose-dependent effect | GI50 ([1]; IGROV-1, 48 h): 237 nM | TGI ([1]; IGROV-1, 48 h): > 100000 nM | CC50 ([1]; IGROV-1, 48 h, read-out: LC50 (the source's name)): > 100000 nM | IC50 [2]: 460 nM | Activity [3]: 27.94% | growth inhibition (GI) [4]: Dose-dependent effect | GI50 ([4]; M14, 48 h): 75.7 nM | TGI ([4]; M14, 48 h): 669 nM | CC50 ([4]; M14, 48 h, read-out: LC50 (the source's name)): > 100000 nM | CL/F [5]: 8 mL/min | GI50 [6]: 56.2 nM | TGI [6]: 407 nM | growth inhibition (GI) [6]: Dose-dependent effect | CC50 ([6]; read-out: LC50 (the source's name)): > 100000 nM | growth inhibition (GI) [7]: Dose-dependent effect | GI50 ([7]; SK-MEL-28, 48 h): 692 nM | TGI ([7]; SK-MEL-28, 48 h): > 100000 nM | CC50 ([7]; SK-MEL-28, 48 h, read-out: LC50 (the source's name)): > 100000 nM | Activity [8]: 8.47% | Activity [9]: 41.27% | Activity [10]: 4.03% | growth inhibition (GI) [11]: Dose-dependent effect | GI50 ([11]; K562, 48 h): 40.3 nM | TGI ([11]; K562, 48 h): > 100000 nM | CC50 ([11]; K562, 48 h, read-out: LC50 (the source's name)): > 100000 nM | Activity [12]: 5.27% | Activity [13]: 2.81% | Activity [14]: Non-toxic | growth inhibition (GI) [15]: Dose-dependent effect | GI50 ([15]; NCI-H226, 48 h): 686 nM | TGI ([15]; NCI-H226, 48 h): > 100000 nM | CC50 ([15]; NCI-H226, 48 h, read-out: LC50 (the source's name)): > 100000 nM | growth inhibition (GI) [16]: Dose-dependent effect | GI50 ([16]; SNB-75, 48 h): 266 nM | CC50 ([16]; SNB-75, 48 h, read-out: LC50 (the source's name)): > 100000 nM | Activity [17]: 67.9% | Activity [18]: 8.91% | Activity [19]: 3.49% | Activity [20]: 73.62% | Activity [21]: 9.32% | Activity [22]: 17.19% | growth inhibition (GI) [23]: Dose-dependent effect | TGI ([23]; A498, 48 h): 853 nM | CC50 ([23]; A498, 48 h, read-out: LC50 (the source's name)): > 100000 nM | Activity [24]: 11.21% | Activity [25]: 31.87% | growth inhibition (GI) [26]: Dose-dependent effect | GI50 ([26]; NCI-H522, 48 h): 33.5 nM | TGI ([26]; NCI-H522, 48 h): 240 nM | CC50 ([26]; NCI-H522, 48 h, read-out: LC50 (the source's name)): > 100000 nM | growth inhibition (GI) [27]: Dose-dependent effect | GI50 ([27]; RPMI-8226, 48 h): 290 nM | CC50 ([27]; RPMI-8226, 48 h, read-out: LC50 (the source's name)): > 100000 nM | Activity [28]: 14.73% | Activity [29]: 8.83%
